Consider four molecules from ChEMBL document CHEMBL1146073, “A pyridazine series of alpha2/alpha3 subtype selective GABA A agonists for the treatment of anxiety” (J Med Chem, 2006).

SMILES strings stand for the structures. Activity calls are given as the source filed them.

Series [1] deals with T1, GABA-A receptor; alpha-3/beta-3/gamma-2 (Homo sapiens, UniProt P18507+P28472+P34903).
T1 sequence (P18507 whole entry): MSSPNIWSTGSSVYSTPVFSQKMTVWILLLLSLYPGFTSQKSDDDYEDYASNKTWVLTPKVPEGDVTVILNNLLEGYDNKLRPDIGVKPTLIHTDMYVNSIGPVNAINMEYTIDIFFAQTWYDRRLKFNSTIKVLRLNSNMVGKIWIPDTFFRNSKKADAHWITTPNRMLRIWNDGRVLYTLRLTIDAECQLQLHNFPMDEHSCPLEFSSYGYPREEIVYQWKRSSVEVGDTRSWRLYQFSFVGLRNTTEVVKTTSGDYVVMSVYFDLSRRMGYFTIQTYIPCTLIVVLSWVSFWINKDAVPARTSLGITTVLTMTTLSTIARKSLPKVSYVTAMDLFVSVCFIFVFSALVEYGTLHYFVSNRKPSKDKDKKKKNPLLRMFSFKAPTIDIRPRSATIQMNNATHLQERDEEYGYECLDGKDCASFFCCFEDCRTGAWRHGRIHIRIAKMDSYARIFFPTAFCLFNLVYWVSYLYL
T1 sequence (P28472 whole entry): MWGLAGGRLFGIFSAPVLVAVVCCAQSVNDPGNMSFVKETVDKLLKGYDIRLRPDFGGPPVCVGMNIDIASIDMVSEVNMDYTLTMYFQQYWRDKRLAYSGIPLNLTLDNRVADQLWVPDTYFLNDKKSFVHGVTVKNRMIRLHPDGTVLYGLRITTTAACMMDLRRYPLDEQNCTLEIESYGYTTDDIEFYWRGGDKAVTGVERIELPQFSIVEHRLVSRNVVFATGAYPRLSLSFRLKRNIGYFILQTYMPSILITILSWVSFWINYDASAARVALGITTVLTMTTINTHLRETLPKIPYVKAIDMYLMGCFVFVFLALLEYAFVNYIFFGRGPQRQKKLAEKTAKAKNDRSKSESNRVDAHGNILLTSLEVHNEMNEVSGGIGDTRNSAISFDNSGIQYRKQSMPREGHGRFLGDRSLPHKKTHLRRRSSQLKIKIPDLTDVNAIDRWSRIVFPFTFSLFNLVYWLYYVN
T1 sequence (P34903 whole entry): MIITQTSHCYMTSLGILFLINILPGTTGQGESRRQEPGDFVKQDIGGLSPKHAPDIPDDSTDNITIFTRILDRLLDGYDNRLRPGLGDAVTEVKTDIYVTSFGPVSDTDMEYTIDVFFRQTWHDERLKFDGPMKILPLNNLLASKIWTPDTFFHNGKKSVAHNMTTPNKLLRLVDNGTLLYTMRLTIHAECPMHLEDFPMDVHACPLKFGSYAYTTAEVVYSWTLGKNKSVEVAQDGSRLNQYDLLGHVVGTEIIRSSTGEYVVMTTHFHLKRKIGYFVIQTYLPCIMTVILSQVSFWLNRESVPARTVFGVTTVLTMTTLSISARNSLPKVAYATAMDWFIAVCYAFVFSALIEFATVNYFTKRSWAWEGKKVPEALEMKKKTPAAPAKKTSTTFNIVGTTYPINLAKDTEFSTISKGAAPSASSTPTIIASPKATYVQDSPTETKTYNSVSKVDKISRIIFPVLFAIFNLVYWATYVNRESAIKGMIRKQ
Briefly: Displacement of [3H]Ro-151788 from recombinant human GABA-Aalpha3 receptor plus beta3gamma2. Format: protein-complex assay. The method, boiled down:
(§1)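 Benzodiazepine-site binding on stably transfected αxβ3γ2 receptors (x = 1, 2, 3 or 5). Inhibition curves run with [3H]Ro15-1788 at roughly twice its Kd. Ki derived by Cheng-Prusoff equation. Mean of three to six determinations.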
Background: Loss of bound radioactivity is the signal in a displacement assay; it reports binding, not function.

Series [2] in a line: Stability in human assessed as liver microsomal turnover. It is filed as ADME, Microsome. The note with it: liver microsomes, read-out: Stability. The method, boiled down:
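Test compound at 1 µM, with diazepam as control, incubated 0.25 h with pooled liver microsomes at 0.5 mg/mL protein. Compound remaining quantified by LC/MS/MS. Turnover is the mean of three determinations.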
In general terms: Liver microsomes are a subcellular fraction often used to study metabolism.

For series [3], the target named is GABA-A receptor; anion channel (Rattus norvegicus) (UniProt O09028+P15431+P18506+P18508+P19969+P20236+P23574+P23576+P28471+P28473+P30191+P62813+P63079+P63138+Q91ZM7+Q9ES14). The series can be described thus: Receptor occupancy in vivo by displacement of [3H]Ro-151788 binding from GABA-A receptor in rat at 0.1 mg/kg, po. It is filed as functional, organism-based. On the set-up: dose 0.1 mg/kg. The method, boiled down: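 Rat in vivo occupancy measured by [3H]Ro 15-1788 binding after oral dosing. Rats taken as a subgroup after the plus-maze trial, i.e. 30 min post-dose or later. ED50 derived from dose-dependent occupancy. Mean ± SEM, n = 5-10/group.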

In series [4] the target is GABA-A receptor; alpha-1/beta-3/gamma-2 (Homo sapiens) (UniProt P14867+P18507+P28472). The series can be described thus: Efficacy against recombinant human GABA-Aalpha1 plus beta-3-gamma-2 expressed in L(tk-) cells by whole cell patch clamp method. Format: functional, cell-based. The method, boiled down: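 Whole-cell patch clamp on αxβ3γ2 receptors stably expressed in L(tk-) cells, measuring the effect on current evoked by an EC20-equivalent of GABA. Reported relative to full agonist chlordiazepoxide (=1.0), or as direct percent modulation of the EC20 control, with inverse agonism given as percent. Mean of at least four independent experiments.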
(In patch-clamp work, channel activity is measured electrically.)

Series [5] can be described thus: Plasma clearance in dog. It is filed as ADME, organism-based, Canis lupus familiaris. A digest of the protocol:
(§2)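 Pharmacokinetics from six animals per species: three dosed iv and three dosed po.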

Series [6] can be described thus: Half life in dog. The note with it: in vivo. Format: ADME, organism-based, Canis lupus familiaris. A digest of the protocol:
as §2

A short description of series [7]: Oral bioavailability in dog. The following applies: in vivo. Format: ADME, organism-based, Canis lupus familiaris. A digest of the protocol:
as §2

The nature of series [8]: Oral bioavailability in Rhesus monkey. Format: ADME, organism-based, Macaca mulatta. The note with it: in vivo. A digest of the protocol: as §2
In series [9] the test system is Rattus norvegicus. Briefly: Anxiolytic activity in rat plus-maze assay at 0.3 mg/kg, po. It is filed as functional, organism-based. Also on record: dose 0.3 mg/kg. A digest of the protocol:
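Rats given vehicle (0.5% methyl cellulose) or compound orally; chlordiazepoxide 5 mg/kg ip as positive control. Placed on elevated plus maze 30 min after dosing; time on open arms recorded as anxiety index. Significance versus vehicle at p < 0.05; mean ± SEM, n = 16-18/group.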

In series [10] the target is T2, GABA-A receptor; alpha-2/beta-3/gamma-2 (Homo sapiens, UniProt P18507+P28472+P47869).
T2 sequence (P18507 whole entry): T1 sequence (P18507 whole entry)
T2 sequence (P28472 whole entry): T1 sequence (P28472 whole entry)
T2 sequence (P47869 whole entry): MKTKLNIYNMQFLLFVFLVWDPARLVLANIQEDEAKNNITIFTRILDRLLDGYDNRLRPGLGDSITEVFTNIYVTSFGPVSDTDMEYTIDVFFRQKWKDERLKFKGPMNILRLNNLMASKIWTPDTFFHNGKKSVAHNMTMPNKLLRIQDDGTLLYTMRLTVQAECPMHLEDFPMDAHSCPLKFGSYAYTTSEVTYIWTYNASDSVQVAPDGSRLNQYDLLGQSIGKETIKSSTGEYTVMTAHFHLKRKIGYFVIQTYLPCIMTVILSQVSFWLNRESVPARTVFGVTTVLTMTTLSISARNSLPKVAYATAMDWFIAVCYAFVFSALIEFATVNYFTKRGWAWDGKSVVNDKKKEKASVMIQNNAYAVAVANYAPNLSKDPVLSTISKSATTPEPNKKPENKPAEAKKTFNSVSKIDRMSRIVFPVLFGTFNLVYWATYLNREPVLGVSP
Briefly: Displacement of [3H]Ro-151788 from recombinant human GABA-Aalpha2 receptor plus beta3gamma2. Format: protein-complex assay. A digest of the protocol:
as §1

Series [11] has as its system Rattus norvegicus. Briefly: Anxiolytic activity in rat plus-maze assay at 1 mg/kg, po.

Turning to `Fc1cnc(-c2cc(-c3ccc(F)c(-c4ncccc4F)c3)cnn2)c(F)c1`, in [1], the Ki worked out at 2 nM. The metabolised in series [2] is 6%. In series [3], the Activity came out at 57%. The Efficacy in [4] was -0.8%.

Consider `Fc1cnc(-c2cc(-c3cnnc(-c4c(F)cncc4F)c3)ccc2F)c(F)c1`, for which the clearance in [5] worked out at 17 mL/min/kg. Further, in series [6], the half-life is 3.9 h. Moreover, the bioavailability in series [7] was determined as 72%; in series [8], 46%. The Ki in series [1] amounted to 6.3 nM. Also, the metabolised in series [2] stood at 3%. In series [9], the outcome was Active. The Efficacy in series [4] was -3%.

Molecule `Fc1cnc(-c2cc(-c3ccc(F)c(-c4ncc(F)cc4F)c3)cnn2)c(F)c1` gave a clearance in series [5] of 3.9 mL/min/kg. The same molecule showed a half-life in series [6] of 15 h. In [7], this molecule yielded a bioavailability of 40%. For the same molecule, the Ki worked out at 8.5 nM in series [1] and 10.9 nM in [10]. Moreover, in [2], the metabolised is 3%. In series [4], the Efficacy is -7%. Besides, in [11], the result was Active.

For `Fc1cnc(-c2cc(-c3cnnc(-c4c(F)cc(F)cc4F)c3)ccc2F)c(F)c1`, the Ki in series [1] amounted to 5 nM; in [10] it was 4.6 nM. For the same molecule, the metabolised in series [2] came out at 7%. In addition, the Efficacy in series [4] was -9%.

The Ki is the equilibrium dissociation constant of an inhibitor or competing ligand from its target. Broadly, the clearance is a measure of how efficiently the substance is removed, as volume per time. Usually half-life stands for the time needed for the level to fall by half in the phase considered. By bioavailability is commonly meant dose-corrected exposure relative to a reference, in per cent.
